ChEMBL document CHEMBL4364284, “Design, Synthesis, and Efficacy Testing of Nitroethylene- and 7-Nitrobenzoxadiazol-Based Flavodoxin Inhibitors against Helicobacter pylori Drug-Resistant Clinical Strains and in Helicobacter pylori-Infected Mice” (J Med Chem, 2019)
In brackets after ≈: the same amount, converted by molar mass. Activity calls are given as the source filed them. The rule behind the calls is not given here.

How the values were obtained:
[1] = target: T1, Flavodoxin (Helicobacter pylori (strain ATCC 700392 / 26695) (Campylobacter pylori)) (UniProt O25776); test: Inhibition of flavodoxin in Mnz-resistant Helicobacter pylori NCTC 11637 ATCC 43504 assessed as reduction in bacterial growth measured after 48 hrs by resazurin staining-based microdilution method; conditions: Helicobacter pylori NCTC 11637 = CCUG 17874 = ATCC 43504
T1 sequence (whole entry): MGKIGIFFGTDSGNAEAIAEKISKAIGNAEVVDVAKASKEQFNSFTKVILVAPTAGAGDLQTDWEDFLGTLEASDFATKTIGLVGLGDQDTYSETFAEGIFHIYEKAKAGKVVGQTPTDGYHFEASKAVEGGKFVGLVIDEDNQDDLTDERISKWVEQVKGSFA
Summary of the method: (§1)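 Broth microdilution in brain heart infusion with 4% FBS. Inoculum diluted to OD600 0.01. Two-fold dilutions from a DMSO stock cover 64–0.031 μg/mL, with DMSO ≤1% v/v. Incubated 48 h at 37 °C under microaerophilic conditions. MIC is the lowest concentration giving complete growth inhibition, read by resazurin colour change and confirmed by spotting on blood agar. Run twice in triplicate.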

[2] = Stability of the compound in DMSO-d6 at pH 1 incubated for 19 hrs under shaking condition by 1H-NMR analysis; type: physicochemical; conditions: pH 1, 19 h
[3] = target: T1, Flavodoxin (Helicobacter pylori (strain ATCC 700392 / 26695) (Campylobacter pylori)); test: Inhibition of flavodoxin in Helicobacter pylori SS1 assessed as reduction in bacterial growth measured after 48 hrs by resazurin staining-based microdilution method; summary of the method: as §1
[4] = target: T1, Flavodoxin (Helicobacter pylori (strain ATCC 700392 / 26695) (Campylobacter pylori)); test: Binding affinity to Helicobacter pylori flavodoxin by isothermal titration calorimetric method
[5] = target: T1, Flavodoxin (Helicobacter pylori (strain ATCC 700392 / 26695) (Campylobacter pylori)); test: Inhibition of flavodoxin in Helicobacter pylori ATCC 700392 26695 assessed as reduction in bacterial growth measured after 48 hrs by resazurin staining-based microdilution method; conditions: Helicobacter pylori 26695; summary of the method: as §1
[6] = target: T1, Flavodoxin (Helicobacter pylori (strain ATCC 700392 / 26695) (Campylobacter pylori)); test: Binding affinity to Helicobacter pylori flavodoxin by thermal upshift assay
[7] = target: T1, Flavodoxin (Helicobacter pylori (strain ATCC 700392 / 26695) (Campylobacter pylori)); test: Inhibition of flavodoxin in clarithromycin/metronidazole-resistant Helicobacter pylori isolate 6 assessed as reduction in bacterial growth measured after 48 hrs by resazurin staining-based microdilution method
[8] = target: T1, Flavodoxin (Helicobacter pylori (strain ATCC 700392 / 26695) (Campylobacter pylori)); test: Inhibition of flavodoxin in metronidazole-resistant Helicobacter pylori isolate 2 assessed as reduction in bacterial growth measured after 48 hrs by resazurin staining-based microdilution method
Summary of the method: (§2)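 Clinical isolates from gastric biopsies of patients who failed ≥2 therapies; resistance classified by EUCAST breakpoints. […] Read by resazurin colour change as the lowest concentration giving complete growth inhibition.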

[9] = target: T1, Flavodoxin (Helicobacter pylori (strain ATCC 700392 / 26695) (Campylobacter pylori)); test: Inhibition of flavodoxin in clarithromycin/metronidazole-resistant Helicobacter pylori isolate 4 assessed as reduction in bacterial growth measured after 48 hrs by resazurin staining-based microdilution method; summary of the method: as §2
[10] = target: T1, Flavodoxin (Helicobacter pylori (strain ATCC 700392 / 26695) (Campylobacter pylori)); test: Inhibition of flavodoxin in metronidazole-resistant Helicobacter pylori isolate 1 assessed as reduction in bacterial growth measured after 48 hrs by resazurin staining-based microdilution method; summary of the method: as §2
[11] = Therapeutic index, ratio of MCC50 for human HeLa cells to MIC for inhibition of flavodoxin in Helicobacter pylori ATCC 700392 26695 assessed as reduction in bacterial growth; type: toxicity; conditions: HeLa cells versus Helicobacter pylori ATCC 700392 26695, read-out: TI
Summary of the method: (§3)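 TI is MCC50/MIC. For MCC50, HeLa cells (30 000/well, DMEM with 10% FBS) were exposed to compound at 25–1000 μM final. Viability by XTT at 450/650 nm; MCC50 is the concentration giving 50% lysis from viability curves. Run twice in triplicate.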

[12] = Toxicity in NMRI mouse infected with Helicobacter pylori SS1 assessed as change in appetite at 10 to 20 mg/100g, po administered daily via gavage for 8 days starting from 1 week post-infection; type: organism-based; conditions: in vivo
Summary of the method: (§4)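 Female 6-week-old SPF NMRI mice infected orogastrically with Hp SS1 on days 1 and 3. Compound in 5–10% DMSO/olive oil (100 μL) given by daily oral gavage for 8 days from day 8. Body weight and appetite were monitored during treatment; infected controls received vehicle alone.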

[13] = Toxicity in NMRI mouse assessed as change in body weight at 10 to 20 mg/100g, po administered daily via gavage for 8 days; type: organism-based; conditions: in vivo, 192 h
Escherichia coli = test: Effect on growth of Escherichia coli DH5[alpha] after 48 hrs by resazurin-dye based microdilution assay; type: organism-based
[14] = Therapeutic index, ratio of MCC50 for human HeLa cells to MIC for inhibition of flavodoxin in Helicobacter pylori SS1 assessed as reduction in bacterial growth; type: toxicity; conditions: HeLa cells versus Helicobacter pylori SS1, read-out: TI; summary of the method: as §3
Staphylococcus aureus = test: Effect on growth of Staphylococcus aureus ATCC 1228 after 48 hrs by resazurin-dye based microdilution assay; type: organism-based
Helicobacter pylori [15] = test: Antibacterial activity against Helicobacter pylori SS1 infected in NMRI mouse assessed as reduction in gastric colonization at 10 mg/100g, po administered daily via gavage for 8 days starting from 1 week post-infection and measured 8 days post-last dose; type: functional, organism-based
Summary of the method: (§5)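 Female 6-week-old SPF NMRI mice, seven per condition, infected orogastrically on days 1 and 3 with 100 μL Hp SS1 (5 × 10^8 CFU/mL). From day 8, 100 μL compound in 5–10% DMSO/95–90% olive oil by daily oral gavage for 8 days. Infected controls got vehicle. Killed day 24; stomach homogenates plated 5 days at 37 °C microaerophilic; CFU/g tissue versus control. Mann-Whitney U and unpaired t tests, p ≤ 0.05.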

[16] = Cytotoxicity against human HeLa cells assessed as reduction in cell viability by XTT assay; type: cell-based; conditions: read-out: MCC50
Summary of the method: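 HeLa cells grown in DMEM with 10% FBS, penicillin and streptomycin at 37 °C, 5% CO2; 30 000 cells/well. XTT viability read at 450 and 650 nm. MCC50 (50% lysis) came from viability-versus-concentration curves. Two experiments, each in triplicate.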

[17] = Therapeutic index, ratio of MCC50 for human HeLa cells to MIC for inhibition of flavodoxin in Mnz-resistant Helicobacter pylori NCTC 11637 ATCC 43504 assessed as reduction in bacterial growth; type: toxicity; conditions: read-out: TI; summary of the method: as §3
Helicobacter pylori [18] = test: Antibacterial activity against Helicobacter pylori SS1 infected in NMRI mouse assessed as bacterial eradication at 10 mg/100g, po administered daily via gavage for 8 days starting from 1 week post-infection and measured 8 days post-last dose; type: functional, organism-based; summary of the method: as §5
[19] = Toxicity in NMRI mouse infected with Helicobacter pylori SS1 assessed as change in body weight at 10 to 20 mg/100g, po administered daily via gavage for 8 days starting from 1 week post-infection; type: organism-based; conditions: in vivo; summary of the method: as §4

With `COc1ccc(C2(C)SCc3cc(C)c(C)cc3CS2)cc1` as the molecule, how does the MIC [1] read?
The MIC was 3 µM (≈ 0.992 µg/mL).

And the Stability [2]?
Its Stability is “Stable”.

And the MIC [3]?
Its MIC is 6.1 µM (≈ 2.02 µg/mL).

And the Activity [4]?
The Activity was “Active”.

And the MIC [5]?
The MIC was 3 µM (≈ 0.992 µg/mL).

And the Activity [6]?
Its Activity is “Active”.

Which results are given for `COc1ccc(CSc2ccc([N+](=O)[O-])c3nonc23)cc1`?
MIC [1]: 1.6 µM (≈ 0.508 µg/mL); Stability [2]: Stable; MIC [3]: 0.78 µM (≈ 0.248 µg/mL); Activity [4]: Active; MIC [5]: 6.3 µM (≈ 2 µg/mL); Activity [6]: Active

Which results are given for `COc1ccc(CSc2ccc(N)c3nonc23)cc1`?
inhibition [7]: Active; MIC [1]: 27.8 µM (≈ 7.99 µg/mL); Stability [2]: Stable; inhibition [8]: Active; MIC [3]: 13.9 µM (≈ 3.99 µg/mL); Activity [4]: Active; MIC [5]: 27.8 µM (≈ 7.99 µg/mL); inhibition [9]: Active; inhibition [10]: Active; Activity [6]: Active

For `O/N=C1\Cc2cc(Cl)cc(Cl)c2OC1c1ccc(F)cc1` (stereo not drawn), which MIC [1] is on record?
Its MIC is 6.1 µM (≈ 1.99 µg/mL).

And the MIC [3]?
Its MIC is 12 µM (≈ 3.91 µg/mL).

What about the selectivity ratio [11] of the same molecule?
Its selectivity ratio is 19.

And the Activity [12]?
Its Activity is “Non-Toxic”.

What about the Activity [13] of the same molecule?
Its Activity is “Non-Toxic”.

What about the Activity (Escherichia coli) of the same molecule?
Its Activity is “Non-Toxic”.

What about the selectivity ratio [14] of the same molecule?
Its selectivity ratio is 10.

And the Activity [4]?
Its Activity is “Active”.

What about the Activity (Staphylococcus aureus) of the same molecule?
The Activity was “Non-Toxic”.

What about the MIC [5] of the same molecule?
Its MIC is 6.1 µM (≈ 1.99 µg/mL).

What about the Activity (Helicobacter pylori [15]) of the same molecule?
The Activity was “Active”.

And the CC50 [16]?
The CC50 was 117 µM.

What about the selectivity ratio [17] of the same molecule?
The selectivity ratio was 19.

And the Activity (Helicobacter pylori [18])?
Its Activity is “inactive”.

And the Activity [19]?
Its Activity is “Non-Toxic”.

And the Activity [6]?
The Activity was “Active”.
